697 NFkB inh – inhibitors of PMA/ionomycin-induced NF-kB reporter, 697 cells, primary screen, B-cell NF-kB inhibitor project, cell-based, luminescence, uHTS | 697 B-cell NF-kB luciferase reporter, 16 h | inhibition, % at 4 µM | 0.33% of 330,000 active; in the data active = inhibition above about 35%
TAG inh – inhibitors of triacylglycerol accumulation, primary screen, cell-based, uHTS, fluorescence, H9c2. 0.66% of 230,000 active. H9c2 cells, Nile Red lipid (TAG) fluorescence; cells loaded with 200 µM oleic acid. inhibition, % at 12.5 µM;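 active = pattern-corrected inhibition of lipid staining of at least 50% with the nuclear-stain viability signal not falling by more than 50%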;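 note: 0% = DMSO wells and 100% = triacsin C control wells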
APP transl inh – inhibitors of APP translation via 5'UTR reporter, primary screen, APP 5'UTR luciferase, SH-SY5Y cells | AID 1285, 2008 | SH-SY5Y APP 5'UTR-luciferase reporter, luminescence | inhibition, % at 2 µM | 0.82% of 190,000 active;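 active = inhibition above a set limit, derived from the sample mean plus 3 SD, cut at about 45% in these data; inconclusive = one replicate passes the limit while the other fails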
aSyn UTR inh – MLPCN primary screen, SNCA 5' untranslated region; alpha-synuclein 5'UTR reporter, inhibitor activity; inhibition, % (tested at 7.5 µM); 0.82% of 300,000 active; in the data active = inhibition above about 60%; inconclusive = no clear call, values can overlap the other calls;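 note: H4 neuroglioblastoma cells stably carrying SNCA 5'UTR luciferase fusion; 0% = DMSO wells and 100% = positive control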
Hep lipid drop – inhibitors of hepatocyte lipid droplet formation, primary screen, imaging, high-throughput imaging, BODIPY stain. AML12 mouse hepatocytes, oleate lipid droplets. inhibition, % at 6.5 µM. 0.4% of 240,000 active;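 active = lipid droplet intensity inhibited by at least 50%, with more than 500 cells counted; inconclusive = wells with under 300 cells, treated as cytotoxic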
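Test system: AML12 hepatocytes (mouse); reagent: oleate loading, 100 µM; dosing: one dose, 6.5 µM compound; incubation: overnight exposure; signal: fluorescence imaging, 20x objective, two fields per well; read-out basis: % inhibition of corrected integrated BODIPY droplet signal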
Jurkat NFkB inh – inhibitors of induced NF-kB luciferase reporter, primary screen, TCR NF-kB activation inhibitor project, cell-based, luminescence, uHTS | Jurkat, PMA/ionomycin-induced NF-kB luciferase reporter | inhibition, % at 4 µM | 0.53% of 330,000 active; in the data active = inhibition above about 50%
* marks the source's active call; other numbers are inactive results; ? = inconclusive; · = no result given. In the library only some 1.9% were active in any assay of this set; here they are far more common.

SMILES	697 NFkB inh	TAG inh	APP transl inh	aSyn UTR inh	Hep lipid drop	Jurkat NFkB inh
N/C(=N\[N+](=O)[O-])N1CCN(C(=O)OC2CCCC2)CC1	11	·	·	1	-4	3
COc1cc(CC2(CCc3ccncc3)C(=O)NC(=O)NC2=O)cc(OC)c1OC	1	-10	8	18	2	-16
O=Cc1cn(Cc2ccc(F)cc2)c2ccccc12	8	-2	6	71*	0	17
O=c1c2ccccc2nc(/C=C/c2ccc(O)cc2)n1-c1ccccc1O	13	11	·	-30	-3	6
COC(=O)C1=C(c2ccc(C(C)=O)cc2)C[C@@H]2CC[C@H]1N2C(=O)NC1Cc2ccccc2C1	6	·	·	·	·	5
CN1CCC(N(C)c2nc(-c3ccc([N+](=O)[O-])cc3)nc3ccccc23)CC1	·	59*	5	75*	17	·
Cc1ccc(-c2cc(-c3ccc(C)cc3)[n+](-c3ccc(C(=O)[O-])cc3)c(-c3ccc(C)cc3)c2)cc1	-3	-15	·	83*	·	17
CCC(=O)N1N=C2C3CCN(CC3)C2C1c1ccc(C)cc1 (stereo not given)	-4	11	7	-22	3	1
CC12CCC3C(CCC4(O)CC(O)CCC34C=O)C1(O)CCC2C1=CC(=O)OC1 (stereo not given)	·	-5	·	·	·	·
COc1ccc2[nH]c(C)c(CCNCc3cc(OC)c(OC)c(OC)c3)c2c1	3	4	-2	-3	-4	3
CCC(=Nc1cc(OC)ccc1OC)c1c(O)[nH]c(=O)[nH]c1=O	-23	12	0	71*	·	-20
CC(=O)C1C(N2CC2)CC2C3CCC4=CC(=O)CCC4(C)C3CCC21C (stereo not given)	·	41	·	·	·	·
COC1CCC(OC2CC(C3(C)CCC4(CC(O)C(C)C(C(C)/C=C(\C)C(=O)C(C)CC(C)C(=O)O)O4)O3)OC3(OC(C4OC(O)(CO)C(C)CC4C)CC3C)C2C)OC1C (stereo not given)	·	97*	·	·	·	·
CCc1n[nH]c(CCN)n1	17	-1	·	12	12	17
c1ccc2[nH]c(CCN3CCCCC3)nc2c1	·	8	·	·	·	·
c1ccc(-c2cc(-c3ccccc3)[n+](-c3ccccc3)c(-c3ccccc3)c2)cc1	-77	40	·	-1	-8	10
CS(=O)(=O)c1ccc(C2=C(CNC(=O)c3cccs3)[C@H]3CC[C@@H](C2)N3Cc2ccco2)cc1	·	16	·	·	·	·
COc1ccc(CNCCc2c(C)[nH]c3ccc(OC(F)(F)F)cc23)c(OC)c1	-59	·	·	90*	-55	47
O=[N+]([O-])c1ccc(N2CCOCC2)c2cccnc12	13	-2	-12	16	5	8
Cc1nc2cc(-c3ccc(Cl)cc3)nn2c(C)c1CCC(=O)N1CCC2(CC1)OCCO2	·	-1	50*	·	·	·
Cc1c2ccncc2c(C)c2c1[nH]c1ccccc12	-240	-28	67*	114*	-60	-17
C[C@H]1O[C@@H](OC2CC[C@]3(C=O)[C@H]4CC[C@]5(C)[C@@H](C6=CC(=O)OC6)CC[C@]5(O)[C@@H]4CC[C@]3(O)C2)CC2OC(C)(C)OC21 (stereo not given in full)	·	·	·	96*	·	·
O=[N+]([O-])c1ccc(N2CCOCC2)c2c1no[n+]2[O-]	·	121*	·	·	·	·
COc1ccc(O)c2c(=O)c3c(OC)cc4c(c3oc12)C1C=COC1O4 (stereo not given)	27	·	·	94*	-1	1
CN(C(=O)CNC(=O)OCc1ccccc1)c1ccc(Br)cc1C(=O)c1ccccc1Cl	-48	·	80*	17	-99	50
SMILES	697 NFkB inh	TAG inh	APP transl inh	aSyn UTR inh	Hep lipid drop	Jurkat NFkB inh
C[C@H]1O[C@@H](O[C@H]2[C@@H](O)C[C@H](O[C@H]3[C@@H](O)C[C@H](O[C@H]4CC[C@@]5(C)[C@H](CC[C@@H]6[C@@H]5CC[C@]5(C)[C@@H](C7=CC(=O)OC7)CC[C@]65O)C4)O[C@@H]3C)O[C@@H]2C)C[C@H](O)[C@@H]1O	·	·	94*	·	14	·
O=Cc1cn(Cc2ccc([N+](=O)[O-])cc2)c2ccccc12	23	-38	15	72*	-14	7
COc1cc2c(cc1OC)-c1c(OC)c(OC)c(OC)c3ccnc(c13)C2=O	-17	·	26	104*	-53	36
CC1=CC(O)C(O)C2(C)C1CC1OC(=O)CC3C(C)C(O)C(=O)C2C13CO (stereo not given)	·	-18	·	·	·	·
Ic1ccccc1CN[C@@H]1C2CCN(CC2)[C@@H]1C(c1ccccc1)c1ccccc1	-30	74*	·	·	·	15
COc1cc2c(cc1O)C[C@H]1c3c(cc(O)c(OC)c3-2)CCN1C	5	9	·	·	·	9
COC(=O)C1=C(C(=O)OC)C2OC1c1cc3ccccc3cc12	·	70*	·	·	·	·
Cc1cc(C)cc(N2C(=O)NC(=O)/C(=C\C=C\c3ccco3)C2=O)c1	·	·	46*	-116	-20	·
Cn1c(NN=O)nc2ccccc21	-2	37	75*	?	20	21
CN(C)C(=S)SSC(=S)N(C)C	·	99	95*	-38	2	·
O=C(NC1(C(F)(F)F)Oc2ccc(Cl)cc2O1)N1CCC2(CC1)OCCO2 (stereo not given)	-54	-12	48*	-73	10	30
CN1C2CCC1/C(=C/c1ccccn1)C(=O)/C2=C\c1ccccn1	·	·	95*	·	?	·
COC(=O)C1=C(c2ccc3ccccc3c2)C[C@@H]2CC[C@H]1N2C	3	-23	·	·	·	-13
CC(=O)O[C@@H]1/C=C/[C@](C)(O)C[C@@H](C)C/C=C/[C@H]2[C@@H]3O[C@]3(C)[C@@H](C)[C@H]3[C@H](Cc4ccccc4)NC(=O)[C@@]312	29	·	·	114*	·	-10
CCOP(=S)(OCC)Oc1nc(Cl)c(Cl)cc1Cl	8	·	·	·	·	0
COC(=O)C1=C(c2ccc(F)cc2OCc2ccccc2)C[C@@H]2CC[C@H]1N2C(=O)NCc1ccc(C(F)(F)F)cc1	-3	29	·	·	·	14
Fc1ccc(C(OCCN2CCN(CCCc3ccccc3)CC2)c2ccc(F)cc2)cc1	-2	-9	·	106*	·	17
CC(C)(C)NC(=S)N1Cc2ccccc2-n2nncc2C1	·	-4	·	·	·	·
COc1cc2c3c(c1OC)Oc1ccc(cc1)C[C@H]1c4c(cc(OC)c(OC)c4Oc4ccc(cc4)C[C@@H]3N(C)CC2)CCN1C	-27	86*	·	·	·	9
COc1cc2c3cc1Oc1c(OC)c(OC)cc4c1[C@H](Cc1ccc(cc1)Oc1cc(ccc1O)C[C@H]3N(C)CC2)N(C)CC4	-3	35	·	·	·	14
CCC(=Nc1ccc(OC)cc1OC)c1c(O)[nH]c(=O)[nH]c1=O	-17	12	-15	28	·	0
COc1cccc(NP(=O)(Oc2ccccc2Cl)Oc2ccccc2Cl)c1	-82	·	17	2	-66	24
CN1CCN(Cc2nc3ccccc3n2C)CC1	-2	·	-7	-19	·	-5

Assay outcomes: PubChem, several laboratories
